Test results reported in ChEMBL document CHEMBL1146298, “Identification of the benzodiazepines as a new class of antileishmanial agent” (Bioorg Med Chem Lett, 2007).
Active and inactive are the calls of the source. The calls are words filed in the database; no cut-off is given here.

What was measured:
Leishmania donovani [1] = experiment: Antileishmanial activity against antimony-sensitive Leishmania donovani 200016 promastigotes in bone marrow-derived macrophages assessed as parasite suppression at 100 ug/ml; type: functional
Summary of the method: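 Fixed 72 h post-treatment and Giemsa-stained (10% v/v). Percent of 200 random cells infected was scored, and mean % suppression ± SE was taken against the control mean. Mann–Whitney U test vs control, p < 0.05 significant.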

[2] = Toxicity against bone marrow-derived macrophages; type: cell-based; conditions: human, macrophage
Macrophage = experiment: Decrease in cellular glutathione levels in macrophages; type: functional, cell-based; conditions: Homo sapiens
Leishmania donovani [3] = experiment: Antileishmanial activity against antimony-sensitive Leishmania donovani 200016 promastigotes in bone marrow-derived macrophages at 37 ug/ml; type: functional
Leishmania donovani [4] = experiment: Antileishmanial activity against antimony-sensitive Leishmania donovani 200016 promastigotes in bone marrow-derived macrophages; type: functional; conditions: read-out: LD50 (the source's name)
Summary of the method: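 After 72 h, cells fixed and stained with 10% v/v aqueous Giemsa; mean percentage of infected cells scored from 200 random cells. Mean percentage suppression ± SE computed against control mean; significance tested by Mann–Whitney U test, p < 0.05.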

| Structure (SMILES) | Activity (Leishmania donovani [1]) | other results |
| --- | --- | --- |
| CCCN1CC(=O)N(C)c2ccccc2C1=O | 72% | – |
| O=C1CNC(=O)c2ccccc2N1 | 19% | – |
| CN1C(=O)CN(CCc2ccccc2)C(=O)c2ccccc21 | 19.6% | – |
| O=C1c2ccccc2NC[C@H]2CCCN12 | 61.7% | – |
| O=C1Nc2ccccc2C(=O)N2CCC[C@H]12 | 85.4% | – |
| CN1C(=O)CN(C2CCCCC2)C(=O)c2ccccc21 | 26.4% | – |
| CN1C(=O)CN(CC2CCCCC2)C(=O)c2ccccc21 | – | Activity [2]: Toxic; Activity (Macrophage): Active; Activity (Leishmania donovani [3]): inactive |
| O=C1N[C@@H](Cc2ccc(O)cc2)C(=O)Nc2ccccc21 | 64.4% | – |
| O=C1N[C@H](Cc2ccccc2)C(=O)Nc2ccccc21 | 23% | – |
| CN1C(=O)CN(c2ccccc2)C(=O)c2ccccc21 | inactive | – |
| O=C1N[C@@H](Cc2ccccc2)C(=O)Nc2ccccc21 | 53.5% | – |
| c1ccc2c(c1)CN1CCC[C@@H]1CN2 | 67.8% | – |
| O=C1Nc2ccccc2C(=O)N2CSC[C@@H]12 | 33% | Activity [2]: Toxic |
| CN1CC(=O)N(C)c2ccccc2C1=O | inactive | – |
| CC(C)C[C@@H]1NC(=O)c2ccccc2NC1=O | inactive | – |
| CN1C(=O)CN(CC2CCCCC2)C(=O)c2cc(Cl)ccc21 | 85% | LC50 (Leishmania donovani [4]): 115 µM; Activity (Macrophage): Active; Activity (Leishmania donovani [3]): 73% |
| CCCCCCN1CC(=O)N(C)c2ccccc2C1=O | inactive | Activity [2]: Toxic |
| O=C1c2ccccc2NC[C@@H]2CCCN12 | 70.6% | – |
| CN1C(=O)CN(CC2CC2)C(=O)c2ccccc21 | inactive | – |
| c1ccc2c(c1)CN1CCC[C@H]1CN2 | 23% | – |
| O=C1Nc2ccccc2C(=O)N2CCC[C@@H]12 | 70.3% | – |
| COc1cccc(CN2CC(=O)N(C)c3ccccc3C2=O)c1 | 54.6% | – |
| C[C@@H]1NC(=O)c2ccccc2NC1=O | 28% | – |
| O=C1Nc2ccccc2C(=O)N2Cc3ccccc3C[C@@H]12 | 25% | – |
| CN1C(=O)CN(Cc2ccccc2)C(=O)c2ccccc21 | 51% | – |
